This is a sample that favours compounds with a hit; in the whole collection about 4.5% have one here.
AHR act: activates the human aryl hydrocarbon receptor; P35869; AHR-responsive luciferase reporter cells, luminescence; activation, % at 5 µM; 2.5% of 320,000 active; AID 2796; in the data active means activation above about 47%;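 further: 0% = vehicle wells and 100% = reference agonist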
Mdm2 ligase inh: Mdm2 E3 ligase (human) inhibition | signal enhancement, % at 5 µM | cell-based MDM2 ubiquitination luciferase reporter, 2 h; 0 = plate control, 100 = twice control, blank-subtracted | 0.11% of 210,000 active | AID 1230 | Q00987;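 active means signal enhancement of 30% or more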;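 further: luminescence tracks abundance of the self-degrading MDM2-luciferase fusion protein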
Target sequence (Q00987 whole entry, looked up, the tested form may be a part): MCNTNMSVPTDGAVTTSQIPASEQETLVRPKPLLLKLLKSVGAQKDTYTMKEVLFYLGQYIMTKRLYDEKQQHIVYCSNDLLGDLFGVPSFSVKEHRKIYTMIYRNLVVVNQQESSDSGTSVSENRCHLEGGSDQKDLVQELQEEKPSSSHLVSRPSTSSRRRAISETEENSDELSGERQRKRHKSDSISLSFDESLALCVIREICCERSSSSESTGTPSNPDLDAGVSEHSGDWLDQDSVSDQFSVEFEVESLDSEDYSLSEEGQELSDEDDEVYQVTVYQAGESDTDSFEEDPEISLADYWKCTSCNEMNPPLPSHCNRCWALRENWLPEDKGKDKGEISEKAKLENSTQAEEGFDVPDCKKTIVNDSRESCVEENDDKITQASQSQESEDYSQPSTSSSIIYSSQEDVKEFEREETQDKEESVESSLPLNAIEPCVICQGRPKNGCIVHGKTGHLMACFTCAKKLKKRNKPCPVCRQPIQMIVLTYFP
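test system = mammalian cells stably expressing self-ubiquitinating, self-degrading MDM2 E3–luciferase fusion | quantity = 2000 cells/well | incubation = cell settling 4 h, compound treatment 2 h, both 37 °C | signal = luminescence with SteadyLite reagent, 15 min at room temperature | evaluation = % enhancement relative to plate controls after blank subtraction | benchmarks = plate controls and plate blanks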
NF-kB expr up: compounds increasing NF-kB expression in human neuronal cells. fold change at 12.5 µM. 1.6% of 190,000 active. NF-kB reporter expression; active compounds read high. AID 1239; in the data active means fold change above about 3.3
APP 5'UTR act: activates APP 5'UTR luciferase reporter. SH-SY5Y APP 5'UTR luciferase reporter, luminescence; zero percent = DMSO vehicle wells. activation, % at 2 µM. 1% of 190,000 active. AID 1276;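 active means activation above a set limit, based on mean plus 3 SD of controls, cut at about 140% in these data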
PERK inh: human PERK inhibition, primary cell-based screen; 0.17% of 220,000 active; inhibition, % at 5.6 µM; Q9NZJ5; CHO PERK-DD fusion, SEAP luminescence translation reporter;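 active means inhibition above the mean inhibition of all tested compounds plus 3 SD, set separately per screening campaign, cut at about 2.9% in these data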;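 further: PERK kinase domain activated by AP20187 dimerizer at 100 nM; 0% = DMSO with dimerizer and 100% = rapamycin at 8.4 µM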
STAT1 activator: activators of IFN-gamma induced STAT1 signaling; 2.6% of 200,000 active; NIH 3T3 STAT1-luciferase reporter, luminescence; 100% = IFN-gamma alone, no compound; activation (% of control), % at 5.5 µM;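 active means activation above the screen-wide mean activation plus 3 SD, cut at about 130% in these data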;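 further: raw ratio to IFN-gamma control signal so 100% means no change and 0% no light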
The depositor's hits bear a star; x = not tested or not shown.

SMILES | AHR act | Mdm2 ligase inh | NF-kB expr up | APP 5'UTR act | PERK inh | STAT1 activator
Cc1cccc2nc(CSc3nnnn3-c3ccccc3)cn12 | 11.4 | -23.4 | 1.21 | -8.3 | -1.6 | 99.3
CCCCNC(=O)Nc1nc2ccc(CC)cc2s1 | -4.8 | -16.4 | 1.89 | 84.9 | -0.2 | 144.3*
CC(=O)C1=C(O)C(=O)N(c2cccc(Br)c2)C1c1ccc(Br)cc1 (stereo unspecified) | 0.5 | x | x | x | x | x
CC(=O)Nc1ccc(S(=O)(=O)Nc2ccc3c(c2)OCCO3)cc1Cl | 0.7 | -1.3 | x | x | 0.4 | x
O=C(CNC(=O)c1cccc(OC(F)F)c1)OCc1cc(=O)n2cc(Br)ccc2n1 | 1.9 | -7.6 | 0.85 | 12.9 | 0.3 | 101.5
Oc1cccc(/C=N/Nc2cccc3cccnc23)c1 | x | -23.9 | 8.92* | 227.3* | -0.5 | 53.3
O=C(NNC1=Nc2cc([N+](=O)[O-])ccc2OC1)c1ccccc1Cl | 1.6 | -7.2 | x | x | 1.0 | x
O=C(Nc1nc2ccccc2s1)c1cnccn1 | 31.9 | -1.3 | 4.01* | 55.5 | -0.1 | 116.3
O=C(c1ccccc1)N1CCSC1=S | 1.6 | -18.8 | 1.01 | -2.1 | 3.0* | 102.7
O=c1oc2ccccc2cc1NCc1ccccc1O | -0.7 | -12.2 | 3.58* | 79.6 | 0.7 | 102.5
COC(=O)c1cc(NC(=O)CN(c2ccccc2OC)S(=O)(=O)c2ccccc2)ccc1Cl | 3.7 | -10.7 | 0.76 | -13.4 | -1.1 | 103.3
Cc1[nH]c2ccccc2c1/C=N/NC(=O)c1cc(-c2ccccc2)n[nH]1 | 59.4* | -8.4 | x | x | 0.8 | x
CC1CCc2sc(C(=O)NCCCn3ccnc3)cc2C1 (stereo unspecified) | 51.0* | x | x | x | x | x
COc1ccc(CCNC(=O)C2CCCN(S(=O)(=O)c3ccc(F)cc3)C2)cc1OC (stereo unspecified) | 1.7 | x | x | x | x | x
Cc1c(NC(=O)c2ccc3nsnc3c2)cccc1[N+](=O)[O-] | 51.7* | x | x | x | x | x
O=S(=O)(CCc1nc2ccccc2s1)c1ccc(Cl)cc1 | -0.8 | -8.5 | 1.11 | -13.3 | -0.2 | 95.3
C/C(=N\NC(=O)c1nnn(-c2nonc2N)c1CN1CCCCC1)c1ccccc1O | -1.1 | x | x | x | x | x
Cc1cc(O)ccc1N/C=C/c1onc(C)c1[N+](=O)[O-] | 31.9 | -22.7 | 2.61 | 162.1* | -0.2 | 134.6*
COc1ccc(-c2nc3cc(C)ccn3c2NC(=O)c2ccccc2OC)cc1 | 53.2* | x | x | x | x | x
O=C(Nc1ccc(Br)cn1)c1cccc(C(=O)Nc2ccc(Br)cn2)c1 | 14.0 | x | x | x | x | x
CCc1cccc2c(C#N)cn(CC(=O)NCc3ccco3)c12 | 4.0 | -7.0 | 1.28 | 18.2 | 0.5 | 99.3
Cc1ccc2nc(SCC(=O)c3c(N)n(C)c(=O)n(C)c3=O)[nH]c2c1 | 46.9 | -7.0 | 0.89 | 3.4 | 0.0 | 94.4
COC(=O)c1c(NC(=O)/C=C/C(=O)O)sc(C)c1-c1ccc(C(C)C)cc1 | 3.3 | 3.3 | 1.45 | -5.8 | 0.3 | 89.2
CCCCCOC(=O)c1[nH]c2c(c1C)C(=O)CC(c1ccco1)C2 (stereo unspecified) | 139.5* | x | 5.16* | -95.3 | -0.8 | 101.8
O=C(NC(=S)Nc1nc(-c2ccccc2)cs1)c1cccs1 | 67.9* | -6.5 | 0.96 | 10.3 | 0.8 | 94.1
SMILES | AHR act | Mdm2 ligase inh | NF-kB expr up | APP 5'UTR act | PERK inh | STAT1 activator
CC(=O)C1=C(O)C(=O)N(c2ccc(Br)cc2)C1c1ccc(Br)cc1 (stereo unspecified) | 49.4* | x | x | x | x | x
O=C(Nn1c(-c2ccccc2)nc2ccccc2c1=O)C1CCC1 | 47.2* | -63.9 | 1.13 | 3.4 | -0.6 | 94.1
Fc1ccc(/C=N/Nc2nc3ccccc3[nH]2)cc1F | 49.0* | -33.2 | 1.55 | 23.8 | -0.5 | 122.1
CNC(=O)c1cc2c(s1)CCCCCC2 | -0.3 | -8.0 | 1.14 | -6.9 | 0.7 | 99.9
COc1ccc(NC(=S)N2CCN(CCN3C(=O)c4cccc5cccc(c45)C3=O)CC2)cc1 | 96.9* | -10.9 | 1.36 | 0.1 | 1.2 | 101.3
COc1cc(NC(=O)c2cc3ccccc3cc2OC)ccc1NC(=O)c1cccs1 | -7.6 | x | x | x | x | x
CCN(CC)c1nc2c3c(nc4c(c3c1C#N)CC(=O)N4c1ccc(Cl)cc1)NC(C)=N2 | 7.2 | -2.0 | 0.71 | -4.0 | 1.2 | 90.0
Cc1ccccc1C(=O)NCCNC(=O)c1cnccn1 | -0.6 | x | x | x | x | x
CCNC(=O)N1CCC(n2nccc2NC(=O)CCCc2ccccc2)CC1 | 1.4 | x | x | x | x | x

Screening data as filed in PubChem BioAssay.
